For 27 molecules, CC50, fold change (FC) and IC50 results are on record in ChEMBL document CHEMBL4219161, “New phenylaniline derivatives as modulators of amyloid protein precursor metabolism” (Bioorg Med Chem, 2018).

What all share (assay type): cell-based
A short description of data set [1]: Cytotoxicity against human SH-SY5Y cells after 72 hrs by MTT assay. Summed up:
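SH-SY5Y cells grown in DMEM with 10% heat-inactivated FBS, 2 mM L-glutamine, non-essential amino acids and penicillin/streptomycin at 37 °C, 5% CO2. Cells were exposed to compounds at 100, 50, 10, 5, 1, 0.5, 0.1 and 0.05 µM, in under 0.1% DMSO, for 72 h. Growth was read by colorimetric MTT; CC50 taken as the concentration causing 50% cell death.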

The target of data set [2] is T1, Amyloid-beta precursor protein (Homo sapiens, UniProt P05067). The experiment in a line: Modulation of human wild-type APP695 expressed in SH-SY5Y cells assessed as increase in AICD level at 3 uM measured after 24 hrs by Western blot analysis relative to chloroquine. Summed up:
(§1)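 SY5Y stably transfected with human APP695 (pcDNA3.1, G418-selected clone SY5Y-APPwt) was plated 24 h before treatment and exposed to compound for 24 h. Lysates were made in Laemmli buffer with protease inhibitors and sonicated. 20 µg protein/lane was run on 16% Tris-Tricine gel and blotted to PVDF. Blots were probed overnight at 4 °C with APP C-terminal (last 17 aa) rabbit antiserum 1:4000 and developed by chemiluminescence. Band area was quantified with H3 reprobe. Result is the fragment level ratio of compound to chloroquine, both at 3 µM; mean of ≥3 independent experiments.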
(In general: Immunoblotting shows a protein as a band on a membrane.)

Data set [3] addresses T1, Amyloid-beta precursor protein. Briefly: Modulation of human wild-type APP695 expressed in SH-SY5Y cells assessed as inhibition of amyloid beta (1 to 40 residues) production measured after 24 hrs. An outline of the steps:
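SY5Y-APPwt cells (stable human APP695 clone) were exposed to compound for 24 h. Conditioned medium was spun at 200×g, frozen at −80 °C and assayed by ELISA for Aβ1-40 or Aβ1-42, with samples in duplicate and experiments in triplicate. Values were normalised to untreated control set to 100%. IC50 is the concentration lowering secreted Aβ to 50% of basal; mean of ≥3 independent experiments.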

Data set [4] has the same target. The experiment in a line: Modulation of human wild-type APP695 expressed in SH-SY5Y cells assessed as increase in CTFalpha level at 3 uM measured after 24 hrs by Western blot analysis relative to chloroquine. Summed up:
as §1

Data set [5] shares this target. The experiment in a line: Modulation of human wild-type APP695 expressed in SH-SY5Y cells assessed as increase in ACID level at 3 uM measured after 24 hrs by Western blot analysis relative to amodiaquine. An outline of the steps:
(§2)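 Stable human APP695 SY5Y clone (SY5Y-APPwt) was treated with compound for 24 h and lysed in Laemmli buffer with protease inhibitors. 20 µg protein/lane was separated on 16% Tris-Tricine gel and transferred to PVDF. Blots were probed with rabbit antiserum against the APP C-terminal 17 residues (1:4000, overnight at 4 °C) and read by chemiluminescence with densitometric area-under-curve. H3 was used as reprobe.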

Data set [6] shares this target. The experiment in a line: Modulation of human wild-type APP695 expressed in SH-SY5Y cells assessed as increase in CTFalpha level at 3 uM measured after 24 hrs by Western blot analysis relative to amodiaquine. Summed up:
as §2

Data set [7] has the same target. The experiment in a line: Modulation of human wild-type APP695 expressed in SH-SY5Y cells assessed as increase in ACID level at 10 uM measured after 24 hrs by Western blot analysis relative to amodiaquine. An outline of the steps: as §2
The target is the same in data set [8]. Briefly: Modulation of human wild-type APP695 expressed in SH-SY5Y cells assessed as increase in CTFalpha level at 10 uM measured after 24 hrs by Western blot analysis relative to chloroquine. An outline of the steps:
as §2

Data set [9] shares this target. The experiment in a line: Modulation of human wild-type APP695 expressed in SH-SY5Y cells assessed as increase in CTFalpha level at 10 uM measured after 24 hrs by Western blot analysis relative to amodiaquine. An outline of the steps: as §2

As a reminder, the CC50 is the concentration at which the toxic effect on the cells reaches its halfway point. A lower CC50 goes with harm at low concentration. What is called IC50 is the point on the concentration scale where inhibition reaches its midpoint.

T1 sequence (P05067 whole entry, the tested form may be a part): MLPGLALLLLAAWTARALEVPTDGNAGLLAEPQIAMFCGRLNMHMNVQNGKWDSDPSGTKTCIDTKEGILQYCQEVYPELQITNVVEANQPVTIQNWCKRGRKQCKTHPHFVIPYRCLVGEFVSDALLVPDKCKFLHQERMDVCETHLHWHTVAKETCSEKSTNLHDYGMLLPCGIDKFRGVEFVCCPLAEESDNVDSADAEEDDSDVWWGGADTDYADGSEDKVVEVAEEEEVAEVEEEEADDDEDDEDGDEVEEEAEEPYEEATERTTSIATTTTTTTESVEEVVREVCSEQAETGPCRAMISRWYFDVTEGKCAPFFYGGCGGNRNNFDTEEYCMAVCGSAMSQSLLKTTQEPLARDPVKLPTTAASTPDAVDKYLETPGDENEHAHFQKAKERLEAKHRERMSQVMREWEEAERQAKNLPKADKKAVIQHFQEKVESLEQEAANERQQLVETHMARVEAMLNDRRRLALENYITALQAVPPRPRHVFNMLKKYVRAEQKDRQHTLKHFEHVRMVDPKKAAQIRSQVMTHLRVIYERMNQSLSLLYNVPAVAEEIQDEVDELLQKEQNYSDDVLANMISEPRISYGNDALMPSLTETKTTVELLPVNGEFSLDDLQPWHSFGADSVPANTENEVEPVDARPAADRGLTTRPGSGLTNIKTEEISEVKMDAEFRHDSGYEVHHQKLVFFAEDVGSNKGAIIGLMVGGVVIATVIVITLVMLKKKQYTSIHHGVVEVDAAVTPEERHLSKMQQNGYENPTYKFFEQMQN

For `CCN(CC)Cc1cc(NCCN2CCCCC2)cc(Nc2ccnc3cc(Cl)ccc23)c1`, the CC50 at 72 h in data set [1] was 15 µM. Further, the fold change (FC) was 0.4 in data set [2] and 0.5 in data set [4]. In addition, the IC50 in data set [3] worked out at 10 µM.
In the case of `CN(C)Cc1ccccc1Nc1cc(CNCCN2CCCCC2)cc(CNCCN2CCCCC2)c1`, the CC50 at 72 h in data set [1] is above 100 µM. Moreover, the IC50 in [3] was above 10 µM.
The corresponding values for `CN(C)Cc1ccccc1-c1cc(CNCCN2CCCCC2)cc(CNCCN2CCCCC2)c1` are above 100 µM and above 10 µM.
In [1], `O=C(NCCN1CCCCC1)c1cc(C(=O)NCCN2CCCCC2)cc(-c2ccccc2CN2CCCCC2)c1` registered a CC50 at 72 h above 100 µM. The fold change (FC) in data set [2] came out at 1.9; in data set [4], 1.4. Besides, the IC50 in data set [3] was 6.2 µM.
In data set [1], `Clc1ccc2c(Nc3cc(CN4CCOCC4)cc(NCCN4CCCCC4)c3)ccnc2c1` registered a CC50 at 72 h of 10 µM. The fold change (FC) in data set [2] and in data set [4] was 1.2 in each case. Also, the IC50 in [3] was 2.5 µM.
As to `CN1CCN(Cc2ccccc2-c2cc(CNCCN3CCCCC3)cc(CNCCN3CCCCC3)c2)CC1`, the CC50 at 72 h in data set [1] was above 100 µM. Besides, in data set [3], the IC50 is above 10 µM.
Take `CN1CCN(Cc2ccccc2Nc2cc(CNCCN3CCCCC3)cc(CNCCN3CCCCC3)c2)CC1`: the CC50 at 72 h in data set [1] was above 100 µM. Moreover, the IC50 in data set [3] was above 10 µM.
The like results for `CN(C)Cc1ccccc1-c1cc(C(=O)NCCN2CCCCC2)cc(C(=O)NCCN2CCCCC2)c1` were, in that order, above 100 µM and above 10 µM.
The like results for `c1ccc(-c2cc(CNCCN3CCCCC3)cc(CNCCN3CCCCC3)c2)c(CN2CCCCC2)c1` were, in that order, above 100 µM and above 10 µM.
`Oc1c(CN2CCCC2)cc(Nc2ccnc3cc(Cl)ccc23)cc1CN1CCCC1`: it took 30 µM to reach half-maximal cytotoxicity in data set [1] (CC50 at 72 h). For the same molecule, the values for the fold change (FC) in data set [2] and in data set [4] were 0.6 and 0.5, respectively. In data set [3], the IC50 turned out to be 5.1 µM.
In turn, `O=C(NCCN1CCCCC1)c1cc(C(=O)NCCN2CCCCC2)cc(-c2ccccc2CN2CCOCC2)c1` gave a CC50 at 72 h in data set [1] above 100 µM. Further, in data set [3], the IC50 is above 10 µM.
For `CCN(CC)CCCC(C)Nc1ccnc2cc(Cl)ccc12` (stereo not drawn) [CHLOROQUINE], in data set [1], the CC50 at 72 h worked out at 30 µM. Besides, the fold change (FC) in data set [2] and in data set [4] was 1 each time. In data set [3], the IC50 turned out to be 7 µM.
On to `CCN(CC)Cc1cc(NC(=O)CN2CCCCC2)cc(Nc2ccnc3cc(Cl)ccc23)c1`, for which the CC50 at 72 h in [1] is 4 µM. Further, the fold change (FC) is 0.9 in data set [2] and 1.6 in [4]. For the same molecule, the IC50 in data set [3] came to 1.5 µM.
`c1ccc(Nc2cc(CNCCN3CCCCC3)cc(CNCCN3CCCCC3)c2)c(CN2CCCCC2)c1` came in with a CC50 at 72 h in data set [1] above 100 µM. Moreover, the fold change (FC) in data set [5] is 3.2 to 10; in [2], 4; in data set [6], 5.6 to 5.75; in [4] it was 2.6; in data set [7] it was 10. For the same molecule, the IC50 in data set [3] turned out to be 4.6 µM.
Regarding `CN(C)CCNCc1cc(NC(=O)CN2CCCCC2)cc(Nc2ccnc3cc(Cl)ccc23)c1`, in [1], it took 15 µM to reach half-maximal cytotoxicity (CC50 at 72 h). Further, the fold change (FC) in [2] amounted to 2.3; in data set [4], 1.7. Besides, the IC50 in data set [3] worked out at 2 µM.
As to `O=C(NCCN1CCCCC1)c1cc(Nc2ccccc2CN2CCCCC2)cc(C(=O)NCCN2CCCCC2)c1`, the fold change (FC) was 3 in [8]; 3.2 to 10 in data set [5]; 2.3 in data set [2]; 3 in data set [9]; 5.6 to 5.75 in data set [6]; 2.8 in data set [4]. In data set [1], this molecule yielded a CC50 at 72 h above 100 µM. Further, the IC50 in [3] was determined as 4.1 µM.
As for `O=C(NCCN1CCCCC1)c1cc(Nc2ccccc2CN2CCOCC2)cc(C(=O)NCCN2CCCCC2)c1`, in [1], the CC50 at 72 h is above 100 µM. Moreover, in data set [3], the IC50 is above 10 µM.
Regarding `c1ccc(Nc2cc(CNCCN3CCCCC3)cc(CNCCN3CCCCC3)c2)c(CN2CCOCC2)c1`, in [1], the CC50 at 72 h stood at 77 µM. Also, the results for the fold change (FC) in data set [2] and in [4] were 1.3 and 0.9, respectively. In addition, in data set [3], the IC50 was found to be 6.6 µM.
The like results for `CN1CCN(c2cc(Nc3ccnc4cc(Cl)ccc34)cc(N3CCN(C)CC3)c2)CC1` were, in that order, above 15 µM, 1.1, 1.4 and 2.3 µM.
The like results for `CN(C)Cc1ccccc1Nc1cc(C(=O)NCCN2CCCCC2)cc(C(=O)NCCN2CCCCC2)c1` were, in that order, above 100 µM, 3, 1 and 8.2 µM.
On to `CCN(CC)Cc1cc(Nc2ccnc3cc(Cl)ccc23)ccc1O` [AMODIAQUINE], for which, in data set [1], it took 10 µM to reach half-maximal cytotoxicity (CC50 at 72 h). Besides, the figures for the fold change (FC) in data set [2] and in data set [4] were 0.4 and 0.5, respectively. Moreover, the IC50 in data set [3] is 4 µM.
With `CCN(CC)Cc1cccc(Nc2ccnc3cc(Cl)ccc23)c1`, the midpoint of cytotoxicity in data set [1], the CC50 at 72 h, lay at 12 µM. The results for the fold change (FC) in [2] and in data set [4] were 0.5 and 0.6, respectively. The IC50 in data set [3] was 4.5 µM.
In [1], `CN1CCN(Cc2ccccc2-c2cc(C(=O)NCCN3CCCCC3)cc(C(=O)NCCN3CCCCC3)c2)CC1` gave a CC50 at 72 h above 100 µM. Besides, the IC50 in data set [3] is above 10 µM.
In turn, `CN(C)CCN(C)Cc1cc(NC(=O)CN2CCCCC2)cc(Nc2ccnc3cc(Cl)ccc23)c1` had a CC50 at 72 h in [1] of 4 µM. Moreover, the values for the fold change (FC) in data set [2] and in data set [4] were 3.4 and 2.1, respectively. Moreover, the IC50 in data set [3] worked out at 1.7 µM.
In turn, `c1ccc(-c2cc(CNCCN3CCCCC3)cc(CNCCN3CCCCC3)c2)c(CN2CCOCC2)c1` showed a CC50 at 72 h in [1] above 100 µM. Besides, in data set [3], the IC50 is above 10 µM.
The like results for `CN1CCN(Cc2ccccc2Nc2cc(C(=O)NCCN3CCCCC3)cc(C(=O)NCCN3CCCCC3)c2)CC1` were, in that order, above 100 µM and above 10 µM.
`O=C(CN1CCCCC1)Nc1cc(CN2CCOCC2)cc(Nc2ccnc3cc(Cl)ccc23)c1` displayed a CC50 at 72 h in [1] of 10 µM. Also, the fold change (FC) in data set [2] amounted to 0.5; in data set [4], 0.7. Besides, in data set [3], the IC50 is 3.1 µM.
